Test results: ChEMBL document CHEMBL4406918, “Inhibitory Effects of Multivalent Polypeptides on the Proliferation and Metastasis of Breast Cancer Cells” (ACS Med Chem Lett, 2019)
Active and inactive are the calls of the source. No cut-off for these calls is given here. Where a SMILES comes first, the peptide text is derived from it. Side-chain parts run from the residue outwards.

Columns and labels:
[1] = biological target: Matrix metalloproteinase-9 (Mus musculus) (UniProt P41245); test: Residual MMP9 activity in mouse 4T1 cells at 0.2 mM incubated for 24 hrs by coomassie brilliant blue staining based gelatin zymography assay relative to control
[2] = system: 4T1; test: Induction of apoptosis in mouse 4T1 cells at 0.8 mM incubated for 24 hrs by PI staining based inverted microscopic method; format: functional, cell-based
Method in brief: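 Live–dead staining of 4T1 cells after 24 h exposure, with PI uptake imaged microscopically. A higher 0.8 mM dose was also tested.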

[3] = system: 4T1; test: Antitumour activity against mouse 4T1 cells xenografted in BALB/c mouse assessed as increase in cytotoxic tumor cell death at 10 mg/kg administered intratumorally and measured after 24 days by H and E staining based inverted optical microscopic method; format: functional, organism-based
Method in brief: (§1)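 BALB/c mice bearing subcutaneous 4T1 tumours received 6 doses at 10 mg/kg body weight, matched for YSL monomer molar amount, with saline as control. Tumour sections were stained for H&E, CD31, Ki-67 and TUNEL. n = 5.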

[4] = system: 4T1; test: Antitumour activity against mouse 4T1 cells xenografted in BALB/c mouse assessed as reduction in size of lung tumor metastatic nodules at 10 mg/kg administered intratumorally and measured after 24 days by H and E staining based inverted optical microscopic method; format: functional, organism-based
Method in brief: (§2)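 After 6 doses of 10 mg/kg to 4T1 tumour-bearing BALB/c mice (saline control), lungs were photographed whole and examined histopathologically for the number and size of metastatic nodules.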

[5] = system: 4T1; test: Induction of apoptosis in mouse 4T1 cells assessed as viable cells at 0.4 mM incubated for 24 hrs by Annexin V-FITC/PI based FACS analysis (reference value: 92.2%); format: functional; settings: 4T1, 24 h, read-out: Activity
[6] = system: Erythrocyte; test: Hemolytic activity in BALB/c mouse RBC at 3.2 mM incubated for 2 hrs by UV-Vis spectrophotometric analysis; format: ADME, cell-based; settings: 3200 µM
Method in brief: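 Hemolysis assay on red blood cells with dendrimers up to 3.2 mM. Result is expressed as hemolysis rate, with under 5% taken as acceptable.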

[7] = system: 4T1; test: Induction of apoptosis in mouse 4T1 cells assessed as late apoptotic cells at 0.4 mM incubated for 24 hrs by Annexin V-FITC/PI based FACS analysis (reference value: 6.62%); format: functional
[8] = Toxicity in BALB/c mouse xenografted with mouse 4T1 cells assessed as change in blood urea nitrogen level at 10 mg/kg administered intratumorally and measured after 24 days; format: organism-based; settings: in vivo, other, 576 h
[9] = system: 4T1; test: Induction of apoptosis in mouse 4T1 cells assessed as early apoptotic cells at 0.4 mM incubated for 24 hrs by Annexin V-FITC/PI based FACS analysis (reference value: 0.76%); format: functional
[10] = Toxicity in BALB/c mouse xenografted with mouse 4T1 cells assessed as induction of morphological lesions in kidney at 10 mg/kg administered intratumorally and measured after 24 days by H and E staining based inverted optical microscopic method; format: organism-based; settings: in vivo, other, 576 h
[11] = system: 4T1; test: Antiproliferative activity against mouse 4T1 cells at 0.1 mM incubated for 24 hrs by MTT assay; format: functional, cell-based
[12] = system: 4T1; test: Inhibition of cell migration in mouse 4T1 cells assessed as wound closure rate at 0.2 mM measured up to 36 hrs by inverted optical microscopic method based wound healing assay (reference value: 82%); format: functional; design: scale not given: the % may be the effect or the level left
[13] = system: 4T1; test: Induction of cell cycle arrest in mouse 4T1 cells assessed as accumulation at G0/G1 phase at 0.4 mM incubated for 24 hrs by PI staining based flow cytometric analysis (reference value: 37.78%); format: functional
[14] = system: 4T1; test: Inhibition of metastasis in mouse 4T1 cells assessed as formation of pseudopods at 0.2 mM incubated for 24 hrs by SEM analysis; format: functional, cell-based
Method in brief: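 4T1 cells treated 24 h, then imaged by scanning electron microscopy for pseudopod formation. Dendrimers were tested at 0.2 mM and the reference at 10–5 mM.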

[15] = system: 4T1; test: Antiinvasive activity in mouse 4T1 cells assessed as inhibition of cell invasion at 0.2 mM incubated for 24 hrs by crystal violet staining based matrigel invasion assay relative to control; format: functional; settings: 4T1, 24 h
Method in brief: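 4T1 cells, Matrigel-coated Transwell invasion with 0.2 mM compound. Invasion rate comes from counting cells on the underside of the Matrigel-coated porous membrane, relative to untreated control. Mean ± SD, n = 3.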

[16] = system: 4T1; test: Induction of cell cycle arrest in mouse 4T1 cells assessed as accumulation at G2/M phase at 0.4 mM incubated for 24 hrs by PI staining based flow cytometric analysis (reference value: 19.82%); format: functional
[17] = Toxicity in BALB/c mouse xenografted with mouse 4T1 cells assessed as change in serum creatinine level at 10 mg/kg administered intratumorally and measured after 24 days; format: organism-based; settings: in vivo, other, 576 h
[18] = system: 4T1; test: Antiproliferative activity against mouse 4T1 cells assessed as cell death at 0.2 mM incubated for 24 hrs by MTT assay relative to control; format: functional
Method in brief: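 Mouse 4T1 breast cancer cells exposed for 24 h (doses include 0.1 and 0.2 mM), then read by MTT for viability or cell death. Mean ± SD, n = 6.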

[19] = system: 4T1; test: Inhibition of metastasis in mouse 4T1 cells assessed as cell shrinkage at 0.2 mM incubated for 24 hrs by Hoechst 33342 staining based confocal laser scanning microscopic method; format: functional
Method in brief: (§3)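 After 24 h treatment, 4T1 cells were stained with Alexa Fluor 488 phalloidin for F-actin and Hoechst 33342 for nuclei, then imaged by fluorescence microscopy to assess cytoskeleton and cell morphology.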

[20] = system: 4T1; test: Induction of cell cycle arrest in mouse 4T1 cells assessed as accumulation at S phase at 0.4 mM incubated for 24 hrs by PI staining based flow cytometric analysis (Rvb =42.35%); format: functional
[21] = system: 4T1; test: Antitumour activity against mouse 4T1 cells xenografted in BALB/c mouse assessed as reduction in number of lung tumor metastatic nodules at 10 mg/kg administered intratumorally and measured after 24 days by H and E staining based inverted optical microscopic method; format: functional, organism-based
Method in brief: as §2

[22] = Stability in fetal bovine serum assessed as parent compound remaining measured after 12 hrs by RP-HPLC analysis; format: ADME, cell-free, Bos taurus; settings: cattle, read-out: Stability
Method in brief: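 Peptides incubated in serum, and the fraction of intact YSL was measured over time up to 12 h, including a 4 h point.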

[23] = Toxicity in BALB/c mouse xenografted with mouse 4T1 cells assessed as induction of morphological lesions in liver at 10 mg/kg administered intratumorally and measured after 24 days by H and E staining based inverted optical microscopic method; format: organism-based; settings: in vivo, other, 576 h
[24] = system: 4T1; test: Inhibition of cell migration in mouse 4T1 cells assessed as migration frequency at 0.2 mM incubated for 24 hrs by crystal violet staining based transwell assay relative to control; format: functional; design: scale not given: the % may be the effect or the level left
Method in brief: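 4T1 cells, Transwell migration with 24 h exposure to 0.2 mM. Migration rate comes from counting cells on the bottom of the porous membrane. Mean ± SD, n = 3.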

[25] = system: 4T1; test: Antitumour activity against mouse 4T1 cells xenografted in BALB/c mouse assessed as increase in number of TUNEL positive cells at 10 mg/kg administered intratumorally and measured after 24 days by H and E staining based inverted optical microscopic method; format: functional, organism-based
Method in brief: as §1

[26] = system: 4T1; test: Induction of apoptosis in mouse 4T1 cells assessed as necrotic cells at 0.4 mM incubated for 24 hrs by Annexin V-FITC/PI based FACS analysis (reference value: 0.47%); format: functional
[27] = system: 4T1; test: Inhibition of metastasis in mouse 4T1 cells assessed as shortening in actin filaments at 0.2 mM incubated for 24 hrs by Hoechst 33342 staining based confocal laser scanning microscopic method; format: functional, cell-based
Method in brief: as §3

[28] = Toxicity in BALB/c mouse xenografted with mouse 4T1 cells assessed as induction of morphological lesions in heart at 10 mg/kg administered intratumorally and measured after 24 days by H and E staining based inverted optical microscopic method; format: organism-based; settings: in vivo, other, 576 h
[29] = system: 4T1; test: Antitumour activity against mouse 4T1 cells xenografted in BALB/c mouse assessed as increase in damage of tumor tissue at 10 mg/kg administered intratumorally and measured after 24 days by H and E staining based inverted optical microscopic method; format: functional, organism-based
Method in brief: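 Tumours from 4T1-bearing BALB/c mice given 6 doses of 10 mg/kg (saline control) were sectioned and stained with H&E, plus CD31, Ki-67 and TUNEL.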

[30] = Toxicity in BALB/c mouse xenografted with mouse 4T1 cells assessed as induction of morphological lesions in spleen at 10 mg/kg administered intratumorally and measured after 24 days by H and E staining based inverted optical microscopic method; format: organism-based; settings: in vivo, other, 576 h
[31] = Toxicity in BALB/c mouse xenografted with mouse 4T1 cells assessed as change in body weight at 10 mg/kg administered intratumorally and measured after 24 days; format: organism-based; settings: in vivo, other, 576 h
Method in brief: (§4)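 BALB/c mice bearing subcutaneous 4T1 tumours received 6 doses of 10 mg/kg, with equal YSL-monomer molar amounts across compounds and saline as control. Tumour volume growth curves and body weights were tracked. Mean ± SD, n = 5.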

[32] = system: 4T1; test: Inhibition of metastasis in mouse 4T1 cells assessed as disruption in F-actin arrangement at 0.2 mM incubated for 24 hrs by Hoechst 33342 staining based confocal laser scanning microscopic method; format: functional, cell-based
Method in brief: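 After 24 h at 0.2 mM, 4T1 cells were stained for F-actin with Alexa Fluor 488 phalloidin and for nuclei with Hoechst 33342, then imaged by fluorescence for cytoskeletal arrangement and cell morphology.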

[33] = system: 4T1; test: Antitumour activity against mouse 4T1 cells xenografted in BALB/c mouse assessed as inhibition in tumor growth at 10 mg/kg administered intratumorally and measured every 3 days for 24 days; format: functional, organism-based
Method in brief: as §4

Matrix metalloproteinase-9 (Mus musculus), sequence (P41245 whole entry): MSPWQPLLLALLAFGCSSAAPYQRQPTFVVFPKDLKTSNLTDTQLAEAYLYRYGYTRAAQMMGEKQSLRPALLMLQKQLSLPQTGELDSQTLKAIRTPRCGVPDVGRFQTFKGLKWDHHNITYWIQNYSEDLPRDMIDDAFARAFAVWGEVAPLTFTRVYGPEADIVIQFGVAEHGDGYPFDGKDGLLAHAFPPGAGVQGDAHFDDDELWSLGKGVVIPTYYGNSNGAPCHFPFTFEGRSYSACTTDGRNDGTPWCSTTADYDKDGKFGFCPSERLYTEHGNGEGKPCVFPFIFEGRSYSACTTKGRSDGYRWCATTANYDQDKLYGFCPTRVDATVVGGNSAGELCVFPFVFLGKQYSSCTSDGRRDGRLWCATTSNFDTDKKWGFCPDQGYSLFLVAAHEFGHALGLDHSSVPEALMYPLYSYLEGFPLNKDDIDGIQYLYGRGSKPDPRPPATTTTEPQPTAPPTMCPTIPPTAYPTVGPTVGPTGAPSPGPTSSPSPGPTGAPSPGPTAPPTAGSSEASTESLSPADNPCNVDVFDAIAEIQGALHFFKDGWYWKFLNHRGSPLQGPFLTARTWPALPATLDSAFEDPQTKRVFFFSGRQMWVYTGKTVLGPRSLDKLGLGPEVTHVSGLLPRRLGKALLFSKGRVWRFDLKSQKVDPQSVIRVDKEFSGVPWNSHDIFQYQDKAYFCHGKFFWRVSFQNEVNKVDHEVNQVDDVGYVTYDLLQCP

Compound	residual activity [1] [%]	Activity [2]	Activity [4]	viability at 400 µM [5] [%]	Activity [6]	Activity [7] [%]	Activity [8]	Activity [9] [%]	Activity [10]	Activity [11]	Activity [12] [%]	Activity [13] [%]	inhibition at 200 µM [15] [%]	Activity [16] [%]	Activity [17]	Activity [18] [%]	Activity [20] [%]	Activity [21]	remaining at 12 h [22] [%]	Activity [23]	also measured
COC(=O)[C@H](CCCCNC(=O)[C@H](CCCCNC(=O)[C@H](CC(C)C)NC(=O)[C@H](CO)NC(=O)[C@@H](N)Cc1ccc(O)cc1)NC(=O)[C@H](CC(C)C)NC(=O)[C@H](CO)NC(=O)[C@@H](N)Cc1ccc(O)cc1)NC(=O)[C@H](CCCCNC(=O)[C@H](CC(C)C)NC(=O)[C@H](CO)NC(=O)[C@@H](N)Cc1ccc(O)cc1)NC(=O)[C@H](CC(C)C)NC(=O)[C@H](CO)NC(=O)[C@@H](N)Cc1ccc(O)cc1	70	Active	Active	77.7	Non-Toxic	20.4	Non-Toxic	0.7	Non-Toxic	inactive	76	38.06	41	15.31	Non-Toxic	10	46.98	Active	> 80	Non-Toxic	Activity [3]: Active; inhibition [14]: inactive; inhibition [19]: Active; Activity [24]: 39%; Activity [25]: Active; Activity [26]: 1.23%; inhibition [27]: Active; Activity [28]: Non-Toxic; Activity [29]: Active; Activity [30]: Non-Toxic; Activity [31]: Non-Toxic; F-actin disruption (qualitative) [32]: Active
COC(=O)[C@H](CCCCNC(=O)[C@H](CC(C)C)NC(=O)[C@H](CO)NC(=O)[C@@H](N)Cc1ccc(O)cc1)NC(=O)[C@H](CC(C)C)NC(=O)[C@H](CO)NC(=O)[C@@H](N)Cc1ccc(O)cc1 (H-YSLK([Leu-Ser-Tyr])-OMe)	75	Active	Active	80.2	Non-Toxic	18.8	Non-Toxic	0.77	Non-Toxic	inactive	79	37.72	70	15.35	Non-Toxic	5	47.25	Active	> 80	Non-Toxic	Activity [33]: Active; Activity [24]: 68%; Activity [25]: Active; Activity [26]: 0.26%; Activity [28]: Non-Toxic; Activity [29]: Active; Activity [30]: Non-Toxic; Activity [31]: Non-Toxic; F-actin disruption (qualitative) [32]: Active
